One assay is described as follows: ABTS method. Particulars: for IC50: read-out: ABTS scavenging IC50.
The next assay addresses jack bean urease (Canavalia ensiformis, UniProt P07374). Nature of the assay: Urease inhibition assay. The class given is biochemical. The following applies: for IC50: Enzyme (SEM ±) J.B Urease, IC50, mean ± SEM, 3 experiments.
A short description of assay [1]: DPPH free radical scavenging activity. Particulars: for IC50: read-out: DPPH scavenging IC50.
Assay [2] deals with Bacillus Pasteurii urease (Sporosarcina pasteurii, UniProt P41020). Nature of the assay: Urease inhibition assay. It is filed as biochemical. Particulars: Enzyme (SEM ±) B.P Urease, IC50, mean ± SEM, 3 experiments.
Assay [3] is described as follows: Superoxide anion scavenging assay. The following applies: for IC50: read-out: superoxide anion scavenging IC50.
Another assay deals with α-Glucosidase (Saccharomyces cerevisiae, UniProt P53341). Kind of assay: α-Glucosidase inhibition assay. The class given is biochemical. The method, boiled down: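 Test compound (200–800 μg/mL) pre-incubated 5 min at 37 °C with 2 % w/v starch (sucrose) solution in 0.2 M Tris buffer, pH 8.0. 5 mM p-nitrophenyl-α-D-glucopyranoside added intermittently, then α-glucosidase (1 U/mL), 40 min at 35 °C. Stopped with […]; absorbance read at 405 nm. % inhibition = (control − sample)/control × 100; samples above 50 % taken to IC50.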

Consider seven compounds from PMC11327602 (Heliyon, 2024).

“And” between values parts separate entries of the source, which are not always exact repeats. Equal entries are not always repeated.

Bacillus Pasteurii urease, sequence (P41020 whole entry): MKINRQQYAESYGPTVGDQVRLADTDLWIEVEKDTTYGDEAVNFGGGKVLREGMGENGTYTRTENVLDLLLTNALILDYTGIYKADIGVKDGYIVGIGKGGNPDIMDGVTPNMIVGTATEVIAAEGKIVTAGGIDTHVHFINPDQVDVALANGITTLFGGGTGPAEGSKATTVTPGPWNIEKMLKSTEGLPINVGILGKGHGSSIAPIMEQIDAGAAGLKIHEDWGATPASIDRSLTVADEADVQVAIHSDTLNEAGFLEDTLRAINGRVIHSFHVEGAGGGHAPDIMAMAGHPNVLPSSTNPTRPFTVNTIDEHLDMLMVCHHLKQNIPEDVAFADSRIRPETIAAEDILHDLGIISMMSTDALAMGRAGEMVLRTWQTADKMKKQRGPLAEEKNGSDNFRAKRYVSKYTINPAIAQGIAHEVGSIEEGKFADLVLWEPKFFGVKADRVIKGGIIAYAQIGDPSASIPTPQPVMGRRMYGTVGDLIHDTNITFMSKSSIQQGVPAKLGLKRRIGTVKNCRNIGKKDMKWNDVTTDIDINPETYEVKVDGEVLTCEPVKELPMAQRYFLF
Bacillus Pasteurii urease, sequence (P41021 whole entry partner): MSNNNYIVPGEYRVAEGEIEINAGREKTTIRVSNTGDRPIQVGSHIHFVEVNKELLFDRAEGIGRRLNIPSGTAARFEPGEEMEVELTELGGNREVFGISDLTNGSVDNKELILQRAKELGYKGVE
Bacillus Pasteurii urease, sequence (P41022 whole entry partner): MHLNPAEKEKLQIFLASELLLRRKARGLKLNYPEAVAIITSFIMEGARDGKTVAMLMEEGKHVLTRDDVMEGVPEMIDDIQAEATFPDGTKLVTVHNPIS
α-Glucosidase, sequence (P53341 whole entry): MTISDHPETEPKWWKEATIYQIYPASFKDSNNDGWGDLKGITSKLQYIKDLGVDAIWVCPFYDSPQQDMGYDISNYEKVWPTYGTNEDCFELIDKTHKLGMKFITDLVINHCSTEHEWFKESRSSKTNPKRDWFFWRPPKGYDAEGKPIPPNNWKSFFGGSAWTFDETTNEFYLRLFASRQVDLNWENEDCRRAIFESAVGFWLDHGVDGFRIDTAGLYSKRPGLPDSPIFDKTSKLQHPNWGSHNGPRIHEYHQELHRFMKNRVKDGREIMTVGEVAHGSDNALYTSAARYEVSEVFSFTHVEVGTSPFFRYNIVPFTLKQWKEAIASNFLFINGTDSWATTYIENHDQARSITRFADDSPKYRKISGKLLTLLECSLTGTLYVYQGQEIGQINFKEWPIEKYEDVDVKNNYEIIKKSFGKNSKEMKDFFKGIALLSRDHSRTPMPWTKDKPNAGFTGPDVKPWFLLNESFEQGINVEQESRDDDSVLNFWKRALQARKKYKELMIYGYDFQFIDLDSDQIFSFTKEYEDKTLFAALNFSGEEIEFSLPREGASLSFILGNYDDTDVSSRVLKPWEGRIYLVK
jack bean urease, sequence (P07374 whole entry, looked up): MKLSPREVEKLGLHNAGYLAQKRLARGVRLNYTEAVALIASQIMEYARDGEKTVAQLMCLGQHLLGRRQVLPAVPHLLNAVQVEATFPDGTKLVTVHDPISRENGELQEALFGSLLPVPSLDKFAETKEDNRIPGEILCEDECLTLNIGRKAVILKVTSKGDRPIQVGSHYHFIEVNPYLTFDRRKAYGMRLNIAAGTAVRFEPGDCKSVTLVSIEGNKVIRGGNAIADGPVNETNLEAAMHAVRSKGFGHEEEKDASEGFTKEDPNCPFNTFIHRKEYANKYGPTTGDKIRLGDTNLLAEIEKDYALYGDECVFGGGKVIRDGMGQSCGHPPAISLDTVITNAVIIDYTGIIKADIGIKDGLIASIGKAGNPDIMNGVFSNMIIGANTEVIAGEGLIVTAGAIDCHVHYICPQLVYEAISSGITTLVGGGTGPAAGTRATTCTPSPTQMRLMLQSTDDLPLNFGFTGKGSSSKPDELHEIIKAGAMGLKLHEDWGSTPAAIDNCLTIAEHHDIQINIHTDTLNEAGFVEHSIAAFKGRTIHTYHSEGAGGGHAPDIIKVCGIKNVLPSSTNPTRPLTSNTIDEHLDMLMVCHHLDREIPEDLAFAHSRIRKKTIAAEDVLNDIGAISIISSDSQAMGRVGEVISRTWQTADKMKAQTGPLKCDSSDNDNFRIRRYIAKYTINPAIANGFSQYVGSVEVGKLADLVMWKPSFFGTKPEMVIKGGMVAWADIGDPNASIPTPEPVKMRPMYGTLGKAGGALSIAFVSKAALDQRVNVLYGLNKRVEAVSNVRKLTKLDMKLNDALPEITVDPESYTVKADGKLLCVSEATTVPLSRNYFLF

As to `O=S(=O)(c1ccc(F)cc1)N(Cc1ccccc1)c1nccs1` [Compound 24, N-benzyl-4-fluoro-N-(thiazol-2-yl)benzenesulfonamide], the “ABTS % Scavenging” value in “ABTS method” (10 μM) is recorded as 25.11 ± 0.11%; in the assay “ABTS method” (20 μM), 33.6 ± 0.55%; in “ABTS method” (30 μM) it was 44.31 ± 0.17%; in “ABTS method” (40 μM), 48.23 ± 0.51%; in the assay “ABTS method” (50 μM), 76.23 ± 0.22%. Further, the IC50 turned out to be 42.12 ± 0.21 µM in “ABTS method”; 32.11 ± 0.13 µM on jack bean urease; 62.5 ± 0.07 µM in assay [1]; 40.88 ± 0.26 µM in assay [2]; 59 ± 0.16 µM in assay [3]. Also, the “Types of inhibition (urease)” value on jack bean urease was “Competitive”. In addition, the “DPPH % Scavenging” value stood at 21.3 ± 0.18% in assay [1] (25 μM), 44.1 ± 0.55% in assay [1] (50 μM), 75.1 ± 0.30% in assay [1] (75 μM) and 89.4 ± 0.35% in assay [1] (100 μM). In addition, the “superoxide anion % scavenging” value in assay [3] (25 μM) turned out to be 33 ± 0.21%; in assay [3] (50 μM), 45 ± 0.35%; in assay [3] (75 μM), 84 ± 0.25%; in assay [3] (100 μM), 97 ± 0.15%. The “Type of Inhibition (α-glucosidase and α-amylase)” value (shortened to “Type of Inhibition”) on α-Glucosidase is listed as “Non-competitive”. Besides, on α-Glucosidase, the “inhibition against both enzymes (α-glucosidase and α-amylase), in words” value is reported as “weak inhibition”.
Regarding `C=CCN(c1nccs1)S(=O)(=O)c1ccc(C)cc1` [Compound 26, N-Allyl-4-methyl-N-(thiazol-2-yl)benzenesulfonamide], the “ABTS % Scavenging” value in “ABTS method” (10 μM) was 09.02 ± 0.03%; in the assay “ABTS method” (20 μM), 24.03 ± 0.01%; in “ABTS method” (30 μM), 43.08 ± 0.09%; in the assay “ABTS method” (40 μM) it was 75.07 ± 0.02%; in “ABTS method” (50 μM), 96.06 ± 0.21%. The IC50 was ~33 µM and 33 µM in the assay “ABTS method”; 30.11 ± 0.07 µM at jack bean urease; ~38.3 µM and 38.3 µM in assay [1]; 38.2 ± 0.36 µM in assay [2]; ~36 µM and 36 µM in assay [3]. Also, at jack bean urease, the “Types of inhibition (urease)” value is listed as “Non-competitive”. In addition, the “DPPH % Scavenging” value was 43.2 ± 0.8% in assay [1] (25 μM), 74.8 ± 0.3% in assay [1] (50 μM), 88.5 ± 0.1% in assay [1] (75 μM) and 99.2 ± 0.2% in assay [1] (100 μM). In addition, the “superoxide anion % scavenging” value in assay [3] (25 μM) is on record as 27 ± 0.07%; in assay [3] (50 μM), 63 ± 0.01%; in assay [3] (75 μM) it was 73 ± 0.11%; in assay [3] (100 μM), 94 ± 0.51%. The “Type of Inhibition” value at α-Glucosidase is “Competitive”.
Regarding `C=CCN(c1nccs1)S(=O)(=O)c1ccc(OC)cc1` [Compound 27, N-allyl-4-methoxy-N-(thiazol-2-yl)benzenesulfonamide], the “ABTS % Scavenging” value in “ABTS method” (10 μM) is recorded as 10.02 ± 0.05%; in the assay “ABTS method” (20 μM) it was 19.08 ± 0.03%; in “ABTS method” (30 μM), 43.02 ± 0.09%; in the assay “ABTS method” (40 μM), 70.02 ± 0.11%; in the assay “ABTS method” (50 μM), 93.09 ± 0.02%. For the same compound, the 50% inhibitory concentration (IC50) in the assay “ABTS method” was 40.05 ± 0.08 µM; on jack bean urease it was 24.1 ± 0.34 µM; in assay [1], ~39.2 µM and 39.2 µM; in assay [2], 26.37 ± 0.22 µM; in assay [3], 45 ± 0.19 µM. Further, at jack bean urease, the “Types of inhibition (urease)” value is listed as “Competitive”. For the same compound, the “DPPH % Scavenging” value in assay [1] (25 μM) turned out to be 33.2 ± 0.01%; in assay [1] (50 μM), 59.6 ± 0.2%; in assay [1] (75 μM) it was 75.4 ± 0.2%; in assay [1] (100 μM), 91.8 ± 0.03%. The “superoxide anion % scavenging” value came out at 25 ± 0.17% in assay [3] (25 μM), 71 ± 0.25% in assay [3] (50 μM), 86 ± 0.03% in assay [3] (75 μM) and 93 ± 0.52% in assay [3] (100 μM). Further, at α-Glucosidase, the “Type of Inhibition” value was “Non-competitive”.
For the compound `C=CCN(c1nccs1)S(=O)(=O)c1ccc(Br)cc1` [Compound 28, N-Allyl-4-bromo-N-(thiazol-2-yl)benzenesulfonamide], the “ABTS % Scavenging” value came to 10.01 ± 0.02% in the assay “ABTS method” (10 μM); 27.3 ± 0.05% in “ABTS method” (20 μM); 48.08 ± 0.9% in “ABTS method” (30 μM); 55.7 ± 0.22% in the assay “ABTS method” (40 μM); 99.06 ± 0.25% in the assay “ABTS method” (50 μM). Besides, the 50% inhibitory concentration (IC50) in the assay “ABTS method” was ~35 µM and 35 µM; at jack bean urease, 29.55 ± 0.12 µM; in assay [1] it was ~48.4 µM and 48.4 µM; in assay [2], 36.1 ± 0.43 µM; in assay [3], ~39 µM and 39 µM. On jack bean urease, the “Types of inhibition (urease)” value is reported as “Non-competitive”. Further, the “DPPH % Scavenging” value in assay [1] (25 μM) is recorded as 48.2 ± 0.09%; in assay [1] (50 μM), 70.7 ± 0.01%; in assay [1] (75 μM) it was 85.3 ± 0.3%; in assay [1] (100 μM) it was 91.2 ± 0.06%. Moreover, the “superoxide anion % scavenging” value in assay [3] (25 μM) is recorded as 25 ± 0.02%; in assay [3] (50 μM), 66 ± 0.11%; in assay [3] (75 μM) it was 77 ± 0.18%; in assay [3] (100 μM), 99 ± 0.31%. The “Type of Inhibition” value at α-Glucosidase was “Competitive”.
In the case of `C=CCN(c1nccs1)S(=O)(=O)c1ccccc1` [Compound 29, N-allyl-N-(thiazol-2-yl)benzenesulfonamide], the “ABTS % Scavenging” value in the assay “ABTS method” (10 μM) is reported as 19.2 ± 0.5%; in the assay “ABTS method” (20 μM), 23.07 ± 0.13%; in the assay “ABTS method” (30 μM), 45.01 ± 0.19%; in “ABTS method” (40 μM), 74.12 ± 0.17%; in “ABTS method” (50 μM) it was 89.19 ± 0.12%. The IC50 came to 43.21 ± 0.15 µM in the assay “ABTS method”; 21.22 ± 0.17 µM against jack bean urease; 52.5 ± 0.11 µM in assay [1]; 23.02 ± 0.15 µM in assay [2]; 43 ± 0.17 µM in assay [3]. Besides, the “Types of inhibition (urease)” value at jack bean urease is “Non-competitive”. Besides, the “DPPH % Scavenging” value in assay [1] (25 μM) was found to be 34.5 ± 0.21%; in assay [1] (50 μM) it was 49.1 ± 0.13%; in assay [1] (75 μM), 77.2 ± 0.7%; in assay [1] (100 μM), 93.5 ± 0.08%. Moreover, the “superoxide anion % scavenging” value in assay [3] (25 μM) is reported as 28 ± 0.07%; in assay [3] (50 μM), 73 ± 0.20%; in assay [3] (75 μM) it was 85 ± 0.13%; in assay [3] (100 μM), 96 ± 0.32%. The “Type of Inhibition” value on α-Glucosidase is recorded as “Non-competitive”.
For `C=CCN(c1nccs1)S(=O)(=O)c1ccc(Cl)cc1` [Compound 30, N-Allyl-4-chloro-N-(thiazol-2-yl)benzenesulfonamide], the “ABTS % Scavenging” value in the assay “ABTS method” (10 μM) was found to be 23.11 ± 0.02%; in “ABTS method” (20 μM), 40.3 ± 0.53%; in “ABTS method” (30 μM), 46.01 ± 0.19%; in the assay “ABTS method” (40 μM), 59.5 ± 0.20%; in the assay “ABTS method” (50 μM) it was 87.11 ± 0.15%. The concentration for half-maximal inhibition (IC50) in “ABTS method” turned out to be 37.6 ± 0.01 µM; against jack bean urease, 28.1 ± 0.35 µM; in assay [1], 52.3 ± 0.21 µM; in assay [2] it was 32.3 ± 0.37 µM; in assay [3] it was 43 ± 0.09 µM. At jack bean urease, the “Types of inhibition (urease)” value is on record as “Non-competitive”. Moreover, the “DPPH % Scavenging” value came to 38.5 ± 0.19% in assay [1] (25 μM), 46.1 ± 0.11% in assay [1] (50 μM), 77.2 ± 0.13% in assay [1] (75 μM) and 81.2 ± 0.15% in assay [1] (100 μM). Also, the “superoxide anion % scavenging” value in assay [3] (25 μM) was determined as 29 ± 0.34%; in assay [3] (50 μM), 63 ± 0.01%; in assay [3] (75 μM) it was 79 ± 0.11%; in assay [3] (100 μM), 87 ± 0.21%. Besides, the “Type of Inhibition” value at α-Glucosidase was “Non-competitive”.
For `C=CCN(c1nccs1)S(=O)(=O)c1ccc(F)cc1` [Compound 31, N-Allyl-4-fluoro-N-(thiazol-2-yl)benzenesulfonamide], the “ABTS % Scavenging” value in the assay “ABTS method” (10 μM) is on record as 29.31 ± 0.2%; in the assay “ABTS method” (20 μM) it was 37.15 ± 0.28%; in “ABTS method” (30 μM), 41.11 ± 0.39%; in the assay “ABTS method” (40 μM), 47.12 ± 0.17%; in “ABTS method” (50 μM) it was 73.04 ± 0.12%. Also, the IC50 in the assay “ABTS method” worked out at 46.13 ± 0.13 µM; on jack bean urease, 46.02 ± 0.05 µM; in assay [1] it was 66.3 ± 0.2 µM; in assay [2], 51.39 ± 0.11 µM; in assay [3], 60 ± 0.05 µM. The “Types of inhibition (urease)” value on jack bean urease is given as “Non-competitive”. In addition, the “DPPH % Scavenging” value in assay [1] (25 μM) worked out at 34.02 ± 0.1%; in assay [1] (50 μM), 43.1 ± 0.13%; in assay [1] (75 μM), 73.2 ± 0.5%; in assay [1] (100 μM), 90.5 ± 0.11%. Further, the “superoxide anion % scavenging” value in assay [3] (25 μM) was 25 ± 0.11%; in assay [3] (50 μM), 46 ± 0.05%; in assay [3] (75 μM) it was 79 ± 0.33%; in assay [3] (100 μM), 104 ± 0.22%. For the same compound, the “Type of Inhibition” value on α-Glucosidase is reported as “Non-competitive”.
